In ChEMBL document CHEMBL5154939, “Improved Binding Affinity and Pharmacokinetics Enable Sustained Degradation of BCL6 In Vivo” (J Med Chem, 2022):
≈ marks a conversion by molar mass, not a printed value. Calls of active or inactive are those of the source. No cut-off for these calls is given here.

Legend:
[1] = biological target: T1, B-cell lymphoma 6 protein (Homo sapiens, UniProt P41182); experiment: Degradation of BCL6 in human OCI-Ly1 cells incubated for 2 hrs by MSD assay; type: cell-based
Procedure, shortened: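 Lysates were read by MSD sandwich immunoassay (goat capture, rabbit detection anti-BCL6, electrochemiluminescence). Signal was normalised to DMSO (high) and a reference degrader control at 2 μM (low). DC50 came from a four-parameter logistic fit, with Dmax reported.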

[2] = Cmax in BALB/c mouse at 1 mg/kg, iv or 5 mg/kg, po measured after 6 hrs post-dose by ESI-LCMS/MS based UPLC analysis; type: ADME, organism-based; parameters: time 6 hrs, dose 5 mg/kg, route po; conditions: in vivo
[3] = Clearance in BALB/c mouse at 1 mg/kg, iv or 5 mg/kg, po measured after 6 hrs post-dose by ESI-LCMS/MS based UPLC analysis relative to hepatic blood flow; type: ADME, organism-based; conditions: in vivo
[4] = Passive membrane permeability of compound in phosphate buffered saline at pH 7.4 at 10 uM incubated for 16 hrs by PAMPA assay based TQ-S LC-MS/MS analysis; type: ADME; conditions: read-out: permeability
Procedure, shortened: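 PAMPA with a 2% phosphatidylcholine-in-dodecane membrane. Compound at 10 µM in PBS pH 7.4 containing 1% BSA was incubated 16 h at 30 °C. Supernatants were diluted and quantified by LC-MS/MS.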

[5] = Kinetic aqueous solubility of the compound in 1% DMSO/PBS at pH 7.4 incubated for 2 hrs by UV-vis detection based HPLC analysis; type: physicochemical; conditions: PBS with 1% DMSO, read-out: Kinetic_solubility
Procedure, shortened: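 A 10 mM DMSO stock was diluted into PBS pH 7.4 to 100 µM final with 1% DMSO, shaken 2 h at 20 °C and centrifuged. The supernatant was mixed with DMSO and measured by HPLC-UV on a 5 min water:methanol gradient with 0.1% formic acid at 30 °C, against an external standard from the same stock.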

[6] = biological target: T1, B-cell lymphoma 6 protein
[7] = Toxicity in SCID mouse xenografted with human OCI-Ly1 cells assessed as noticeable adverse effects at 50 mg/kg, po measured for 12 to 24 hrs; type: organism-based; conditions: in vivo, time 12-24 hrs
Procedure, shortened: (§1)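 Female SCID mice with subcutaneous OCI-Ly1 xenografts (1.5×10^7 cells in serum-free IMDM/Matrigel; tumours 0.4-0.6 cm³ at day 20) received one oral dose of 50 mg/kg or vehicle (DMSO/Kolliphor HS15/PEG400/HPMC). Groups of n=3 were sampled at 12, 16 and 24 h. Tumour lysates were analysed by Wes capillary electrophoresis, with BCL6 normalised to GAPDH.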

[8] = Toxicity in SCID mouse xenografted with human HT cells assessed as body weight loss at 50 mg/kg, po bid measured upto 22 days; type: organism-based; conditions: in vivo, 528 h, time < 22 day
Procedure, shortened: (§2)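 HT cells grown in RPMI-1640 with 10% FBS, kept at 0.5-2 × 10^6 cells/mL. For implantation, 10^7 cells per 200 µL in serum-free RPMI plus an equal volume of Matrigel were injected subcutaneously at a single site in female SCID mice. At day 20, tumours of 0.4-0.6 cm³ were chosen, n=10 per group. Oral dosing at 50 mg/kg or vehicle was given every 12 h for 22 days (DMSO/Kolliphor HS15/PEG400/aqueous HPMC, 0.2 mL per 20 g).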

[9] = Toxicity in BALB/c mouse at 1 mg/kg, iv or 5 mg/kg, po measured upto 24 hrs post-dose; type: organism-based; conditions: in vivo
[10] = system: HT; experiment: Antitumor activity against human HT cells xenografted in SCID mouse assessed as reduction in tumor growth at 50 mg/kg, po bid measured upto 22 days; type: functional, organism-based; conditions: time <= 22.0 day; procedure, shortened: as §2
[11] = system: OCI-Ly1; experiment: Downregulation of BCL6 levels in human OCI-Ly1 cells xenografted in SCID mouse at 50 mg/kg, po measured for 12 to 24 hrs by capillary electrophoresis method; type: functional, organism-based; conditions: time lower […], time upper 24.0 hrs; procedure, shortened: as §1
[12] = system: HT; experiment: Downregulation of BCL6 levels in human HT cells xenografted in SCID mouse at 50 mg/kg, po bid measured for 4 to 12 hrs post-dose by capillary electrophoresis method; type: functional, organism-based; conditions: time lower 4.0 hrs, time upper […]
Procedure, shortened: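 Female SCID mice bearing subcutaneous HT xenografts (10^7 cells with Matrigel) were dosed orally at 50 mg/kg BID, every 12 h, for 22 days; vehicle was DMSO/Kolliphor HS15/PEG400/1.25% HPMC. Tumours were taken 4 and 12 h after the final dose, snap-frozen and bead-homogenised in Tris/Triton lysis buffer. Lysates at 0.0875 mg/ml were run on Wes capillary electrophoresis, with BCL6 normalised to GAPDH.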

Row | SMILES | EC50 [1] [nM] | further results
1 | CC(=O)N[C@H]1C[C@@H](C)CN(c2ncc(Cl)c(Nc3ccc4c(c3)c3c(c(=O)n4C)OCC(F)(F)[C@H](C4CC4)N3)n2)C1 | > 2000 | 
2 | C[C@@H]1CN(c2ncc(Cl)c(Nc3ccc4c(c3)n(CCC(C)(C)O)c(=O)n4C)n2)C[C@H](C)C1(F)F |  | Cmax [2]: 1580 nM; CLH [3]: 22%; Papp at 16 h, 10 µM [4]: 33 ×10⁻⁶ cm/s
3 | Cn1c(=O)c2c(c3cc(Nc4nc(N5CCC(F)(F)[C@H](CO)C5)ncc4Cl)ccc31)N[C@@H](C1CC1)C(F)(F)CO2 | > 2000 | 
4 | C[C@@H]1C[C@H](N(C)C)CN(c2ncc(Cl)c(Nc3ccc4c(c3)c3c(c(=O)n4C)OCC(F)(F)[C@H](C4CC4)N3)n2)C1 | > 2000 | 
5 | C[C@@H]1C[C@H](O)CN(c2ncc(Cl)c(Nc3ccc4c(c3)c3c(c(=O)n4C)OCC(F)(F)[C@H](C4CC4)N3)n2)C1 | > 2000 | EC50 [6]: > 2000 nM; Papp at 16 h, 10 µM [4]: 16 ×10⁻⁶ cm/s
6 | C[C@H]1C[C@H](O)CN(c2ncc(Cl)c(Nc3ccc4c(c3)c3c(c(=O)n4C)OCC(F)(F)[C@H](C4CC4)N3)n2)C1 | > 2000 | 
7 | Cn1c(=O)c2c(c3cc(Nc4nc(N5CCC(F)(F)[C@H](O)C5)ncc4Cl)ccc31)N[C@@H](C1CC1)C(F)(F)CO2 | > 2000 | 
8 | C[C@@H]1C[C@@H](O)CN(c2ncc(Cl)c(Nc3ccc4c(c3)c3c(c(=O)n4C)OCC(F)(F)[C@H](C4CC4)N3)n2)C1 | > 2000 | 
9 | Cn1c(=O)n(CCC(C)(C)O)c2cc(Nc3nc(N4CCC(F)(F)C(O)C4)ncc3Cl)ccc21 (racemic) | 276 | 
10 | Cn1c(=O)c2c(c3cc(Nc4nc(N5CCC[C@@H](O)C5)ncc4Cl)ccc31)N[C@@H](C1CC1)C(F)(F)CO2 | > 2000 | 
11 | Cn1c(=O)c2c(c3cc(Nc4nc(N5CCC[C@H](O)C5)ncc4Cl)ccc31)N[C@@H](C1CC1)C(F)(F)CO2 | > 2000 | 
12 | C[C@H]1C[C@@H](O)CN(c2ncc(Cl)c(Nc3ccc4c(c3)n(CCC(C)(C)O)c(=O)n4C)n2)C1 (relative stereo) | 35 | 
13 | C[C@H]1C[C@@H](O)CN(c2ncc(Cl)c(Nc3ccc4c(c3)c3c(c(=O)n4C)OCC(F)(F)[C@H](C4CC4)N3)n2)C1 | 0.7 | Activity [7]: Non-Toxic; Activity [8]: Non-Toxic; Cmax [2]: 3950 nM; Activity [9]: Non-Toxic; CLH [3]: 6%; Activity [10]: Active; EC50 [6]: 1 nM; Activity [11]: Active; Activity [12]: Active

The next lines start with results.

Row | EC50 [1] [nM] | SMILES | further results
14 | 2.7 | Cn1c(=O)c2c(c3cc(Nc4nc(N5CCC(F)(F)[C@@H](CO)C5)ncc4Cl)ccc31)N[C@@H](C1CC1)C(F)(F)CO2 | solubility kinetic at 2 h [5]: 13 µM (≈ 7.58 µg/mL); Papp at 16 h, 10 µM [4]: 21 ×10⁻⁶ cm/s
15 | 9.8 | C[C@H]1C[C@@H](N(C)C)CN(c2ncc(Cl)c(Nc3ccc4c(c3)c3c(c(=O)n4C)OCC(F)(F)[C@H](C4CC4)N3)n2)C1 | 
16 | 7.1 | Cn1c(=O)c2c(c3cc(Nc4nc(N5CCC(F)(F)[C@@H](O)C5)ncc4Cl)ccc31)N[C@@H](C1CC1)C(F)(F)CO2 | 
17 | 2.2 | CC(=O)N[C@@H]1C[C@H](C)CN(c2ncc(Cl)c(Nc3ccc4c(c3)c3c(c(=O)n4C)OCC(F)(F)[C@H](C4CC4)N3)n2)C1 | 
18 | 32.6 | C[C@@H]1CCCN(c2ncc(Cl)c(Nc3ccc4c(c3)c3c(c(=O)n4C)OCC(F)(F)[C@H](C4CC4)N3)n2)C1 | 
19 | 6.3 | C[C@H]1CCCN(c2ncc(Cl)c(Nc3ccc4c(c3)c3c(c(=O)n4C)OCC(F)(F)[C@H](C4CC4)N3)n2)C1 | 
